{"source": "ChEMBL document CHEMBL4732082", "about": "“Development of novel benzimidazole-derived neddylation inhibitors for suppressing tumor growth invitro and invivo” (Eur J Med Chem, 2021)", "key": {"[1]": {"molecular_target": "T1, NEDD8-activating enzyme E1 catalytic subunit (Homo sapiens, UniProt Q8TBC4)", "T1 sequence (Q8TBC4 whole entry)": "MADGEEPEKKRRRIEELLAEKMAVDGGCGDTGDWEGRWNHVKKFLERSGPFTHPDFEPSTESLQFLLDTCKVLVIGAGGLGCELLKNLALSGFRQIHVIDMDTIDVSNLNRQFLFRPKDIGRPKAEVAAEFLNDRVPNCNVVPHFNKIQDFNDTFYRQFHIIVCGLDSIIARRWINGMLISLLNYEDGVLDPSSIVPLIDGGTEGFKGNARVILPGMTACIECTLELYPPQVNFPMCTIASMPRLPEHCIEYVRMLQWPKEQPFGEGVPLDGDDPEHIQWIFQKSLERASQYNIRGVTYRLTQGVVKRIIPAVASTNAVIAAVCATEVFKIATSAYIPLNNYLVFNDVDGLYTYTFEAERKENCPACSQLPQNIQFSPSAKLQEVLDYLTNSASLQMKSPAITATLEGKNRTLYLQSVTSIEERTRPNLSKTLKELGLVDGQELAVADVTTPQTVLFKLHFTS", "test": "Inhibition of NAE (unknown origin)-mediated neddylation assessed as suppression of cullin1-Nedd8 adduct formation preincubated for 10 mins followed by ATP addition and measured after 30 mins by immunoblot analysis"}, "[2]": {"test": "Toxicity in nude mouse assessed as effect on body weight at 30 mg/kg, qd after 24 days", "assay_type": "organism-based", "conditions": "in vivo, 576 h, time 24 day", "how_it_was_run": "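Female nude mice were inoculated subcutaneously with 2×10^6 A549 cells in 0.1 mL PBS. At tumor volume 70–100 mm³, mice were randomized into 5 groups of 6. Dosing was ip or oral gavage, once daily on a 5-days-on/2-days-off schedule, with 10% 2-hydroxypropyl-β-cyclodextrin/water as vehicle control. Body weight and tumor volume were measured every two days; tumors were weighed at sacrifice. Significance by two-tailed Student's t-test.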"}}}
{"molecule": "CCOc1nc2cccc(C(=O)OC(C)OC(=O)OC3CCCCC3)c2n1Cc1ccc(-c2ccccc2-c2nnn[nH]2)cc1", "note": "(configuration not stated) [CANDESARTAN CILEXETIL]", "values": [{"measurement": "IC50", "setting": "[1]", "result": 16.4, "unit": "µM"}, {"measurement": "Activity", "setting": "[2]", "result": "Non-Toxic"}]}
